From PubChem
TRPC6 act: mouse TRPC6 channel activation; Q61143; HEK293-TRPC6 membrane potential dye fluorescence; hits give high values; B-score at 10 µM; 310,000 compounds, 0.13% hits;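 active means B-score of the integrated fluorescence ratio above library mean plus 3 SD, and starting fluorescence ratio within library mean plus 5 SD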;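 further: higher score means more depolarization so channel activation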
TRPC4 act: opens the mouse TRPC4 cation channel; Q9QUQ5; HEK293 TRPC4beta/mu-opioid, Fluo4 calcium fluorescence; hits give high values; B-score at 10 µM; 310,000 compounds, 0.49% hits; AID 2237;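 active means B-score above 5 SD of library B-scores, and initial fluorescence ratio not above library mean plus 5 SD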;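 further: positive B-score marks a calcium rise read as TRPC4 activation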
Target sequence (Q9QUQ5 whole entry, looked up): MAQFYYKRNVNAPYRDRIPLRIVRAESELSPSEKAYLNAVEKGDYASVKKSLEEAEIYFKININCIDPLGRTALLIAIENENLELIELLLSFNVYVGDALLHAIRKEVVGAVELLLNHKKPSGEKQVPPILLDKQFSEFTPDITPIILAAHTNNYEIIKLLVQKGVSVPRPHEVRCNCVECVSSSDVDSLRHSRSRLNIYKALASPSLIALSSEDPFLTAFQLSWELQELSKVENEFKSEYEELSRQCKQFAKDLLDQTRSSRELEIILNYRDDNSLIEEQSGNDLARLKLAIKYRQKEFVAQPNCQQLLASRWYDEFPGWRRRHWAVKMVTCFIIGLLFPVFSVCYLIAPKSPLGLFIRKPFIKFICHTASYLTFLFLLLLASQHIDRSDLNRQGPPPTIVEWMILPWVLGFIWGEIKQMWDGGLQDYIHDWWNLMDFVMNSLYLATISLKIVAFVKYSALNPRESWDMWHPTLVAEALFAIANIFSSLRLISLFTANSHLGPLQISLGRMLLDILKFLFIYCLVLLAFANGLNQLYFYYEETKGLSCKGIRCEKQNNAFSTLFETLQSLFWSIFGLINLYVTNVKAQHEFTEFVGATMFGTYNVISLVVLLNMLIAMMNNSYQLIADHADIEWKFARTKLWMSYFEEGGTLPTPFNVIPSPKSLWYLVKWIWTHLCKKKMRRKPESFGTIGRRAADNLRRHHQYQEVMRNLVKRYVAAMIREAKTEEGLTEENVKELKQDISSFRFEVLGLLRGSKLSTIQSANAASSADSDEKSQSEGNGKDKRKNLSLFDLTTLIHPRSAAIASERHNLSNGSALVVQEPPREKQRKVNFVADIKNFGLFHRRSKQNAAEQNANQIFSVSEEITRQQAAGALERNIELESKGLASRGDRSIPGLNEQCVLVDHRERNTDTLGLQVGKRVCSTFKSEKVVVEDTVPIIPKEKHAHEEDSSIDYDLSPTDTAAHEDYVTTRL
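Technique: kinetic Fluo4 calcium fluorescence; Test system: TRPC4beta and mu-opioid receptor HEK293 stable cells; Measure: B-scored integrated calcium fluorescence ratio; Benchmarks: low control buffer alone, high control maximal DAMGO; Schedule: 45 min room-temperature Fluo4 loading, 110 s read.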
TRPC4 PAM: allosteric potentiators of mouse TRPC4 channel | HEK293 TRPC4beta/mu-opioid, DAMGO EC20, Fluo-4 Ca2+ flux; hits give high values | B-score at 10 µM | 310,000 compounds, 0.42% hits | AID 2227;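 active means B-score of calcium response area above 5 SD of library B-scores, with initial fluorescence ratio within 5 SD of library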;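 further: B-score of integrated fluorescence ratio over time as area under calcium response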
TRPC4 block: TRPC4 (mouse) channel inhibition. HEK293 TRPC4beta/mu-opioid, DAMGO-evoked Fluo4 calcium flux; hits give low values. B-score at 10 µM. 300,000 compounds, 0.39% hits;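 active means B-score over 3 SD under the library average, no early fluorescence shift, positive overall ratio signal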
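material = TRPC4beta/mu-opioid receptor HEK293 cell line | probe or stimulus = sequential submaximal and maximal DAMGO stimulation | compound dosing = one concentration per compound | measured by = Fluo4 Ca2+ flux fluorescence | evaluation = integrated fluorescence ratio relative to baseline, converted to per-well B score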
TRPC6 inh: inhibitors of mouse TRPC6 channel. Q61143. AID 2553. B-score at 10 µM. 310,000 compounds, 1.1% hits. HEK293-TRPC6, membrane potential dye, ACh-evoked depolarization; hits give low values;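 active means B-score under library mean minus 3 SD, initial fluorescence not abnormally high, positive integrated signal ratio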;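 further: B-score derived from integrated fluorescence ratio over the kinetic read; more negative B-score means stronger inhibition of depolarization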
TRPC4 sel inh 2: second selectivity test of TRPC6 inhibitors: effect on mouse TRPC4; shares compounds with TRPC6 inh; HEK293 TRPC4/MOR, membrane potential dye fluorescence; channel activated by saturating DAMGO dose; inhibition, % at 10 µM; 920 compounds, 42% hits; AID 2776;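 active means compounds whose fluorescence signal differed from control wells by over 3 SD, either direction, in both duplicate plates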
TRPC4 spec: selectivity of TRPC6 inhibitors: effect on mouse TRPC4; HEK293 TRPC4/mu-opioid, membrane potential fluorescence; 920 compounds, 61% hits; activity change, negative = inhibition, % at 10 µM; shares compounds with TRPC6 inh;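 active means rise or fall in signal beyond 3 SD of buffer-only wells in both replicate plates, either sign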;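 further: integrated kinetic ratio of fluorescence range over baseline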
HEK293 MPD ctr 2-1: second check of TRPC6 inhibitor effects in parental HEK293 cells. signal change vs control, % at 10 µM. shares compounds with TRPC6 inh. parental HEK293 membrane potential dye fluorescence; maximal acetylcholine challenge after compound addition. 920 compounds, 31% hits;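 active means membrane potential signal moving either way by over 3 SD of the maximum-effect control, in both duplicate plates, meaning non-specific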
HEK293 MPD ctr-1: parental HEK293 nonspecific activity of TRPC6 inhibitors | shares compounds with TRPC6 inh | parental HEK293 membrane potential dye fluorescence | membrane potential signal change, % at 10 µM | 920 compounds, 60% hits;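 active means membrane potential signal shifting up or down by more than 3 SD of buffer-only wells, on both duplicate plates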
HEK293 MPD ctr-2: parental HEK293 nonspecific activity of TRPC6 modulators; membrane potential dye fluorescence; AID 488924; shares compounds with TRPC6 inh; membrane potential signal change, % at 10 µM; 2,400 compounds, 51% hits;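 active means membrane potential signal moves up or down beyond 5 SD from buffer-only wells, on both duplicate plates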
HEK293 MPD ctr 2-2: second check of TRPC6 modulator effects in parental HEK293 cells. AID 488926. inhibition, % at 10 µM. shares compounds with TRPC6 inh. 2,400 compounds, 14% hits. membrane potential dye fluorescence; after compound, maximal acetylcholine stimulation;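 active means membrane potential signal drops by more than 5 SD from the mean control signal, in both duplicate plates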;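 further: plate controls were acetylcholine ECmax control wells for no effect and buffer only wells for full effect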
TRPC4/MOR mod: mouse TRPC4 off-target activity of TRPC6 modulators | shares compounds with TRPC6 inh | HEK293 TRPC4/mu-opioid, membrane potential fluorescence | percent change from control (negative = decrease, positive = increase), % at 10 µM | 2,400 compounds, 69% hits | AID 488927;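 active means membrane potential signal moved up or down beyond 5 SD of buffer control wells, in both duplicate plates, actives on both sides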;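 further: plate controls were assay buffer wells for no effect and DAMGO maximal-effect wells for full effect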
TRPC4/MOR inh 2: mouse TRPC4 off-target activity of TRPC6 modulators, second screen. shares compounds with TRPC6 inh. HEK293 TRPC4/mu-opioid, membrane potential dye fluorescence; stimulated with maximal-effect DAMGO. inhibition, % at 10 µM. 2,400 compounds, 55% hits. AID 488928;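 active means drop in membrane potential signal beyond 5 SD of the control wells in both duplicate plates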;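 further: TRPC4 counter screen for TRPC6 hits run under conditions tuned for TRPC6 not TRPC4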
TRPC6 block conf: confirmation of mouse TRPC6 inhibitors; shares compounds with TRPC6 inh; HEK293-TRPC6, membrane potential dye, ACh-evoked depolarization; inhibition, % at 10 µM; 3,300 compounds, 43% hits; AID 488960;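 active means fluorescence ratio falls more than 5 SD below the full-stimulation control mean, in both duplicate runs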;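 further: integrated fluorescence ratio of peak minus minimum over baseline after agonist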
TRPC6 act confirm: confirmation of mouse TRPC6 activators | 2,800 compounds, 11% hits | shares compounds with TRPC6 inh | activation, % at 10 µM | HEK293-TRPC6 membrane potential dye fluorescence, FDSS;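 active means ratio signal rise beyond 5 SD above unstimulated control wells' mean, seen in both duplicate runs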;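 further: plate controls were buffer EC0 wells for no effect and acetylcholine ECmax response for full effect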
Numbers without * were called inactive; i = inactive; · = no result given; + = active, no number. Compounds with a hit are over-represented: about 2.3% of the library has one in this group of screens.

SMILES	TRPC6 act	TRPC4 act	TRPC4 PAM	TRPC4 block	TRPC6 inh	HEK293 MPD ctr-2	HEK293 MPD ctr 2-2	TRPC4/MOR mod	TRPC4/MOR inh 2	TRPC6 block conf	TRPC6 act confirm	others
O=C1CC(c2ccco2)CC(O)=C1C=NCCN1CCNCC1 (stereo not given)	i	i	i	i	-8.7*	·	·	·	·	i	i	TRPC4 sel inh 2=i;TRPC4 spec=i;HEK293 MPD ctr 2-1=i;HEK293 MPD ctr-1=i
CCN(CC)S(=O)(=O)c1ccc(NC(=O)CNC2CCCCC2)cc1	i	i	i	i	-5.3*	i	i	i	58%*	46%*	i
COc1ccc(C(=O)NCc2ccon2)cc1OC1CCN(C(C)C)CC1	i	i	i	i	i	·	·	·	·	·	·
O=C1NC(=Nc2ccccc2Cl)S/C1=C\c1cc([N+](=O)[O-])ccc1O	34*	82*	i	i	i	+	i	380%*	65%*	i	658%*
O=C(COc1coc(CN2CCN(c3ccccc3F)CC2)cc1=O)NC1CCCC1	i	i	i	i	i	·	·	·	·	·	·
CC12CCC(=O)N1C(C(=O)Nc1ccc(F)cc1)CS2 (stereo not given)	i	i	i	i	i	·	·	·	·	·	·
O=[N+]([O-])c1cc(/C=N/O)ccc1N1CCCC1	i	i	i	i	i	·	·	·	·	·	·
O=C(CN(Cc1ccc(F)cc1)C(=O)CNS(=O)(=O)c1ccccc1)NCC1CCCO1 (stereo not given)	i	i	i	i	i	·	·	·	·	·	·
Cc1ccc(C(=O)c2ccc(C)cc2)cc1	i	i	i	i	i	·	·	·	·	·	·
COc1ccc2c(OC)c3ccoc3nc2c1OC	i	i	i	i	-5.6*	i	i	i	i	i	·
CC1=Nc2ccccc2/C1=C/c1sc(=S)n(-c2cccc(C(=O)O)c2)c1O	56*	44*	11*	i	i	+	i	212%*	i	i	314%*
OC1CCN(Cc2cccc3ccccc23)CC1	i	i	i	i	i	·	·	·	·	·	·
Cc1ccc2c(c1)NC(=O)C(CC(=O)NCCCN1CCCCC1C)O2 (stereo not given)	i	i	i	i	i	·	·	·	·	·	·
Cc1ccccc1NC(=O)NC1(C(=O)N2CCC(C(N)=O)CC2)CCCCC1	i	i	i	i	i	·	·	·	·	·	·
Cc1cccc(C)c1OCCCCN1CCNCC1	i	i	i	i	i	·	·	·	·	·	·
CC(C)C(=O)NCCc1nc(-c2ccc(Cl)cc2)no1	i	i	i	i	i	·	·	·	·	·	·
Cc1ccc2nc(-c3cccc(N)c3)oc2c1	i	i	i	i	-5.5*	i	i	i	i	i	i
CC1C/C(=C/c2cccn2C)C(=O)/C(=C/c2cccn2C)C1 (stereo not given)	79*	i	i	i	i	+	i	440%*	i	i	311%*
CN1CCN(c2ccc([N+](=O)[O-])cc2NC(=O)c2ccccc2)CC1	i	i	i	i	-6.4*	-323%*	i	-50%*	36%*	i	i
CCOCCCn1c(=S)[nH]c2cc(C(=O)NCCc3ccccc3)ccc2c1=O	i	i	i	i	i	·	·	·	·	·	·
CCCCNC(=O)CCC(=O)Nc1ccc2nc(N3CCCCC3)cc(C)c2c1	i	i	i	i	i	·	·	·	·	·	·
O=C(NCCN1CCOCC1)c1cnn2c(-c3ccccc3)cc(-c3ccccc3)nc12	i	i	i	i	-7.5*	·	·	·	·	i	i	TRPC4 sel inh 2=i;TRPC4 spec=i;HEK293 MPD ctr 2-1=i;HEK293 MPD ctr-1=-130%*
COc1ccc(NC(=O)c2c(N)no[n+]2[O-])cc1	i	i	i	i	i	·	·	·	·	·	·
Cn1c(/C=N/Nc2nc3ccccc3[nH]2)nc2ccccc21	i	i	i	i	-9.7*	i	i	-10%*	i	i	i
CC[N+]1(C)CCC(=C2c3ccccc3CC(=O)c3sccc32)CC1 (stereo not given)	i	i	i	i	-14*	·	·	·	·	80%*	i	TRPC4 sel inh 2=i;TRPC4 spec=i;HEK293 MPD ctr 2-1=43%*;HEK293 MPD ctr-1=i
CCOC(=O)c1c(N)n(C2CC(C)(C)NC(C)(C)C2)c2nc3ccccc3nc12	i	i	i	i	-5.4*	-294%*	i	-55%*	43%*	i	i
N=c1c(C(=O)NCC2CCCO2)cc2c(=O)n3ccccc3nc2n1Cc1ccccc1 (stereo not given)	i	i	i	i	-7.4*	-125%*	78%*	-28%*	38%*	45%*	i
Cc1ccc(Nc2nc(N3CCOCC3)c3ccccc3n2)cc1	i	i	i	i	-5.3*	i	i	-22%*	55%*	i	i
CCC(C)(C)NC(=O)C(c1ccccc1)N(Cc1cccs1)C(=O)Cn1nnc2ccccc21 (stereo not given)	15*	i	i	i	i	119%*	i	34%*	i	i	44%*
